Only some compounds are listed: those with a hit (about 2.8% of all), similar ones and a draw of the others.
PP1 counter – PP1-alpha phosphatase inhibitors, primary screen, counter-screen for PP5 inhibitor project, biochemical, fluorescence, OMFP substrate, single point; purified PP1alpha; inhibition, % at 6.7 µM; hit rate 0.9% among 320,000;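 active = inhibition above the mean inhibition of all tested compounds plus 3 SD, computed separately for each screening campaign, cut at about 15% in these data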
Target sequence (P62136 whole entry, looked up): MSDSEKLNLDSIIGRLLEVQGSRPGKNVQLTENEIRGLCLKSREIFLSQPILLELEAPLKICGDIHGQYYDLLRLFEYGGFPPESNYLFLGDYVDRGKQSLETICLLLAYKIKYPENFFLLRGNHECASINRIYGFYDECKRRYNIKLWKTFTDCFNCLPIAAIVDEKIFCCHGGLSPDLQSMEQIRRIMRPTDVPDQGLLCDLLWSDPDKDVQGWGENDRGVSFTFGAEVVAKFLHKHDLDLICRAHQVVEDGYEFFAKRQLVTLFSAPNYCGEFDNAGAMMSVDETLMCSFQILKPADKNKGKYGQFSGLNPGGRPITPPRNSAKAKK
AI-2 QS mod – Vibrio harveyi AI-2 quorum sensing modulators, primary screen, JMH597 strain, luminescence/OD600 ratio. Vibrio harveyi JMH597 AI-2 luminescence/OD600 ratio, 9 h; active compounds read low; strain lacks LuxN and CqsS sensors; 0 = neutral-control median. activity change, % at 7.5 µM. hit rate 0.4% among 300,000. AID 2094, 2009; in the data active = activity change below about -75%, passing the limit was not always enough;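 note: luminescence divided by OD600 gain over 9 h not by final OD600 alone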
pCIP destab – p/CIP-EGFP fusion destabilizers, primary screen, fluorescence, F442A cells; decrease of EGFP signal, % at 10 µM; 16 h; hit rate 0.01% among 290,000; Q05BA5;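 active = EGFP signal decrease of at least 30% at 10 µM or well 3 SD below plate mean, unless failing retest; inactive = the rest, including hits failing retest or dose response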
UBC13 polyUb – UBC13 polyubiquitin chain formation inhibitors, primary screen, biochemical, TR-FRET, uHTS; AID 485273, 2010; Ubiquitin-conjugating enzyme E2 N (Homo sapiens), P61088; hit rate 0.47% among 330,000; inhibition, % at 20 µM; in the data active = inhibition above about 45%, passing the limit was not always enough
Target sequence (P61088 whole entry, looked up): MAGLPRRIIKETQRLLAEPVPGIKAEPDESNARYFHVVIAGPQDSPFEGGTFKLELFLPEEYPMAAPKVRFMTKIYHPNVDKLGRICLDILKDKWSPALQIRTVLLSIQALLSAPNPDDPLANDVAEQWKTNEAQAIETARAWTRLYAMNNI
T cruzi inh – inhibitors of intracellular T. cruzi growth, primary screen, luminescence, NIH3T3 host cells. T. cruzi beta-gal in NIH3T3, 90 h. inhibition, % (concentration not given with the values). hit rate 1.4% among 300,000. AID 1885, 2009;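 active = mean inhibition across valid replicates above about 55%, limit read from the data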;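 note: signal also drops with host cell toxicity which is not excluded here; 0% = plate median of DMSO wells and 100% = zero luminescence signal; higher percent means less beta-gal luminescence so fewer parasites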
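compound dosing = single 50 nL compound addition per well in DMSO | material = NIH/3T3 host cells with β-galactosidase reporter T. cruzi | input = 5,000 host fibroblasts per well | timing = ≥90 h infection period, 3 h prior cell attachment | read-out basis = percent inhibition of parasite-derived β-gal signal | detection = GalScreen β-gal luminescence, detergent lysis, 60 min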
Casp3 UBC13 ctr – CASP3 inhibitor validation, counterassay for project on UBE2N polyubiquitination blockers, biochemical, one dose | inhibition, % at 20 µM | shares compounds with UBC13 polyUb | Recombinant caspase-3, Caspase-Glo 3/7 luminescence, 60 min | hit rate 4% among 1,400;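 active = mean inhibition across replicates above about 26%, limit read from the data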;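 note: plate controls were DMSO with caspase-3 for no effect and DMSO wells lacking enzyme for full effect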
UBC13 confirm – UBC13 polyubiquitination inhibitors, single-point retest, confirmation, biochemical, TR-FRET, single concentration; shares compounds with UBC13 polyUb; inhibition, % at 10 µM; hit rate 68% among 1,400; in the data active = inhibition above about 45%
Numbers without * were called inactive; nt = no result shown.

SMILES | PP1 counter | AI-2 QS mod | pCIP destab | UBC13 polyUb | T cruzi inh | Casp3 UBC13 ctr | UBC13 confirm
Cc1ccc(NC(=O)CN(C)C(=O)c2ccc3[nH]c4c(c3c2)CC(C)CC4)cc1 (stereo unspecified) | 0 | nt | nt | 66* | nt | -2 | 48*
CCCCN(CC)CCNC(=O)c1cc2c(=O)n(C)c3ccccc3c2n1C | -5 | 9 | -3 | 57* | 21 | -1 | 53*
Cc1ccc(N2C(SCC(=O)O)=NC(=Nc3cccc(C)c3)C23CCCC3)cc1 | 1 | 40 | 7 | 0 | -5 | nt | nt
NCC12CC3CC(C1)CC(c1ccc(Cl)cc1)(C3)C2 | 2 | -3 | -14 | 57* | 64* | -4 | 76*
CCOc1ccc(N2C(=O)CC(SCCN)C2=O)cc1 (stereo unspecified) | -4 | -49 | -3 | -5 | 1 | nt | nt
C=CCn1c(=O)c(C(=O)Nc2ccc(C)cn2)c(O)c2ccccc21 | 0 | 17 | 1 | 55* | 0 | 3 | 30
O=C(c1cccc(Cl)c1)N1CCC(=O)N(C(COCc2cccc(Cl)c2)Cc2ccccc2)CC1 (stereo unspecified) | 12 | 16 | 0 | 8 | 34 | nt | nt
COC(=O)C1=C(C)N(Cc2ccccc2)C(=NCc2cc(OC)c(OC)c(OC)c2)N[C@H]1c1ccccc1 | -1 | 21 | -14 | 32 | 17 | nt | nt
CCN1C(=O)CC(c2ccccc2)N(C2CCCC2)c2nc(Nc3ccc(C(=O)NC4CCN(C)CC4)cc3OC)ncc21 (stereo unspecified) | nt | nt | nt | 61* | nt | 1 | 41
Cc1nc2ccccc2n1C1CCN(CC(=O)Nc2ccccc2Br)CC1 | -2 | 10 | -3 | 58* | 3 | -4 | 74*
CN(CC1CCCO1)S(=O)(=O)c1ccc(C(=O)Nc2ccc3c(c2)OCO3)cc1 (stereo unspecified) | -3 | 1 | -11 | -7 | -1 | nt | nt
N#C[C@H]1C(O)C(O)c2ccccc2N1C(=O)c1ccccc1 (stereo partly specified) | -2 | 23 | nt | 58* | 0 | 3 | 9
CCOC(=O)c1c(C)n(-c2ccc(C)cc2)c2ccc(OCC(O)CNCC3CCCO3)cc12 (stereo unspecified) | 16* | 8 | -9 | 56* | 64* | 0 | 77*
COc1cc(/C=N/NC(=O)c2csc3c2CCCC3)ccc1OCCN1CCOCC1 | -4 | 8 | -16 | -7 | -10 | nt | nt
COc1cccc(NC(=S)N(CCc2nc3cc(C)c(C)cc3[nH]2)Cc2cccnc2)c1 | -2 | -2 | 8 | 18 | -13 | nt | nt
COc1cc2c3c(c1)c(N=NC(N)=S)c(O)n3C(C)(C)C=C2C | 0 | 15 | -14 | 80* | 42 | 3 | 84*
CCOc1cccc2sc(N(CCCN(C)C)C(=O)c3ccc(C(=O)c4ccccc4)cc3)nc12 | 3 | -1 | -2 | 29 | 24 | nt | nt
O=C1c2cccc3cccc(c23)C(=O)N1Cc1cccnc1 | 0 | 11 | -8 | 65* | 3 | 0 | 83*
Cc1ccsc1CNc1ncnc2ccc(-c3c(C)noc3C)cc12 | nt | nt | nt | 46* | nt | 1 | 44
O=C(Nc1ccccc1)N1CCN(c2nc(-c3ccccc3)ns2)CC1 | -6 | 1 | -5 | 49* | -10 | -1 | 63*
COc1ccc(/C=N/Nc2cc(C)nc3ccc(OC)cc23)c(OC)c1 | 14 | 15 | 1 | 102* | 58* | 4 | 122*
CC1(C)Cc2c(sc(NC(=O)C(=O)NCC3CCCO3)c2C(N)=O)CO1 (stereo unspecified) | -3 | 6 | -5 | 81* | -8 | -1 | 106*
CCOc1ccc(OCCC(=O)OCC(=O)c2c(N)n(C)c(=O)n(C)c2=O)cc1 | 0 | 6 | nt | 1 | -2 | nt | nt
COc1ccc2sc(-c3ccccc3OC)c(C#Cc3cncn3C)c2c1 | nt | nt | nt | 51* | nt | 0 | 38
COc1ccc(OC)c(/C=C/C(=O)OCC(=O)c2c(N)n(C)c(=O)n(C)c2=O)c1 | -2 | 10 | 24 | 46* | 2 | -4 | 43
SMILES | PP1 counter | AI-2 QS mod | pCIP destab | UBC13 polyUb | T cruzi inh | Casp3 UBC13 ctr | UBC13 confirm
CC(C)CCNCC(O)CON=C1c2ccccc2-c2ccccc21 (stereo unspecified) | 3 | 13 | 11 | 25 | 50 | nt | nt
Cc1cccc(C)c1OCC(=O)N=Nc1c(O)[nH]c2ccc(Br)cc12 | 12 | 11 | -7 | -15 | 21 | nt | nt
C/C(Cl)=C\Cn1c(O)c(N=NC(N)=S)c2ccccc21 | 0 | 10 | -8 | 84* | 60* | -4 | 102*
CC(Oc1cccc(Br)c1)C(=O)NNC(=O)c1ccccn1 (stereo unspecified) | nt | nt | nt | 47* | nt | -5 | 91*
CCC(C(=O)NC1CCCC1)N(C(=O)c1snc(C(N)=O)c1N)c1ccc(OC)cc1 (stereo unspecified) | 2 | 8 | -9 | 52* | 8 | -1 | 62*
COc1ccc(-c2oc(=O)c3cc(OC)c(OC)cc3c2C#CCCCO)cc1 | nt | nt | nt | 35 | nt | nt | nt
C=CCn1c(SCC(=O)Nc2ccccc2OC)nnc1-c1ccco1 | nt | 52 | 1 | -12 | -6 | nt | nt
CCC(C)NC(=O)C(=O)NCc1ccccn1 (stereo unspecified) | -4 | 10 | -7 | 0 | -22 | nt | nt
CCCC(=O)NC(c1ccco1)c1cc([N+](=O)[O-])c2cccnc2c1O (stereo unspecified) | 6 | 48 | 0 | -46 | -13 | nt | nt
C[C@H](CO)N1C[C@H](C)[C@@H](CN(C)S(=O)(=O)c2ccccc2)Oc2c(NC(=O)Nc3ccc(C(F)(F)F)cc3)cccc2C1=O | nt | nt | nt | 52* | nt | -2 | 37
CC(=O)Nc1ccc(NC(=O)c2nc(S(=O)(=O)Cc3cccc(C)c3)ncc2Cl)cc1 | -2 | 8 | -24 | 45* | 8 | 2 | 47*
CC1(C)SC2c3ccccc3C(=O)N2[C@@H]1C(=O)NC1CC1 (stereo partly specified) | -3 | 14 | -10 | 0 | 4 | nt | nt
CCOc1ccc(NC(=S)N2CCC(c3nc4ccccc4[nH]3)CC2)cc1 | 1 | 0 | -6 | 3 | 4 | nt | nt
CCOC(=O)C1=C(COC(=O)/C=C/c2cccc(OC)c2OC)NC(=O)NC1C (stereo unspecified) | -2 | 43 | 1 | 3 | -9 | nt | nt
CCCC(=O)c1cc2c(cc1NC(=O)c1ccccc1F)OCCO2 | -1 | 30 | 8 | 13 | 34 | nt | nt
O=[N+]([O-])c1ccc(/C=N/Nc2ccc3ccccc3c2)o1 | -1 | 33 | -19 | -136 | 39 | nt | nt

Screening results (PubChem)
